The values below come from ChEMBL document CHEMBL4619720, “Synthesis and biological evaluation of new antioxidant and antiproliferative chalcogenobiotin derivatives for bladder carcinoma treatment” (Bioorg Med Chem, 2020).

The source made the active and inactive calls. The calls are words filed in the database; no cut-off is given here. Some results are limits rather than exact numbers.

Data set [1] relates to 5637. Briefly: Antiproliferative activity against human 5637 cells assessed as inhibition of cell growth at 0.4 uM to 50 uM after 48 hrs by MTT assay. Format: functional, cell-based. A digest of the protocol: (§1)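 Human bladder carcinoma 5637 cells, grown in DMEM with 10% FBS at 37 °C under 5% CO2, were seeded at 2 × 10^4 cells/well and cultured 24 h. Medium was then replaced with compound in DMEM/FBS, DMSO ≤0.5%, for 24 or 48 h. MTT was added for 3 h, formazan dissolved in DMSO, and OD read at 492 nm. Inhibition % = [1 − Abs treated/Abs control] × 100; three independent experiments.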
(Formazan colour is commonly taken as a measure of viable cells.)

Data set [2] has as its system 5637. Put plainly: Antiproliferative activity against human 5637 cells assessed as inhibition of cell growth at 0.4 uM to 50 uM after 24 hrs by MTT assay. Format: functional, cell-based. A digest of the protocol:
as §1

Data set [3] in a line: Cytotoxicity against human leukocytes assessed as reduction in cell viability at 100 uM after 3 hrs by Trypan blue exclusion assay. A digest of the protocol: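 Leukocytes isolated from heparinized venous blood of healthy donors, 2 × 10^6/mL. Incubated 3 h in Hank's buffer with 10% human plasma containing DMSO (0.5%), compounds (100 µM) or t-butyl hydroperoxide (1 mM) as positive control. Three independent experiments.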

Data set [4] concerns 5637. Briefly: Cell cycle arrest in human 5637 cells assessed as accumulation at G2/M phase at 12.5 uM after 24 hrs by propidium-iodide staining based flow cytometry. Format: functional. A digest of the protocol: (§2)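 5637 cells treated 24 h at 12.5 µM alongside untreated controls. DNA content measured by propidium iodide staining and flow cytometry. Triplicate treatments; analysis by two-way ANOVA with t-tests, p < 0.05.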
In general terms: In flow cytometry, cells or beads pass a laser one at a time.

Data set [5] relates to 5637. Put plainly: Antiproliferative activity against human 5637 cells assessed as inhibition of cell growth at 0.4 uM to 50 uM by MTT assay. Format: functional, cell-based. Particulars: TDE = time-dependent effect. A digest of the protocol:
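5637 bladder carcinoma cells in DMEM/10% FBS at 37 °C, 5% CO2, log phase, seeded 2 × 10^4 per well for 24 h. Compound exposure 0.4–50 µM for 24 or 48 h, DMSO ≤0.5%. MTT (5 mg/mL in PBS) 3 h at 37 °C, formazan dissolved in DMSO, read at 492 nm. Inhibition % = [1 − Abs treated/Abs control] × 100; IC50 by nonlinear regression; three independent experiments.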

Data set [6] is described as follows: Antioxidant activity assessed as GPx-like activity to decompose hydrogen peroxide at 450 uM measured for 20 mins by spectrophotometer method. It counts as functional. A digest of the protocol: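 GPx-mimic assay with thiophenol replacing glutathione. Ethanol, thiophenol 2.5 mM and compound (final 0–450 µM; t1/2 also taken at 55 µM) or DMSO blank, started with H2O2 2.3 mM. […] followed at 305 nm for 20 min. Ebselen and diphenyl diselenide at 55 µM as references; three independent experiments.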

The nature of data set [7]: Antioxidant activity assessed as inhibition of Fe(II)-induced lipid peroxidation after 30 mins by TBARS assay. Format: functional. A digest of the protocol:
(§3)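 Lipid peroxidation system: phosphatidylcholine 0.4 mg, FeSO4 55 µM, Tris-HCl pH 7.4 and compound (final 0–200 µM), 30 min at 37 °C. Then acetic acid buffer pH 3.4 plus 0.22% thiobarbituric acid, 1 h at 100 °C, n-butanol extraction of pink chromogen. IC50 from concentration curves; α-tocopherol and diphenyl diselenide as references; three independent experiments.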

The nature of data set [8]: Antioxidant activity assessed as half life of DPPH radical scavenging activity at 500 uM for 180 mins measured every 30 mins relative to control. Format: functional. A digest of the protocol:
(§4)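 Test compounds mixed with 0.3 mM DPPH in ethanol; single-point screen at 1 mM, time course at final 500 µM. Absorbance at 518 nm read every 30 min over 180 min. Positive controls were BHT (final 500 µM) and diphenyl diselenide (final 2 mM); t1/2 is the time to scavenge 50% of DPPH. DMSO vehicle; three independent experiments.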
(In general: DPPH is a stable violet radical that fades when it is reduced.)

Data set [9] in a line: Antioxidant activity assessed as inhibition of Fe(II)-induced lipid peroxidation at 200 uM after 30 mins by TBARS assay. It counts as functional. A digest of the protocol: as §3
The nature of data set [10]: Antioxidant activity assessed as DPPH radical scavenging activity at 1 mM for 180 mins measured every 30 mins relative to control. It counts as functional. A digest of the protocol:
as §4

Data set [11] has as its system 5637. Briefly: cells. As to conditions: Homo sapiens, 5637, 48 h.
Data set [12] relates to 5637. Put plainly: cells. As to conditions: Homo sapiens, 5637, 24 h.
Data set [13] in a line: Antioxidant activity assessed as half life of GPx-like activity to decompose hydrogen peroxide at 55 uM measured for 20 mins by spectrophotometer method.
Data set [14] concerns CHO-K1. Briefly: Cytotoxicity against CHOK1 cells assessed as inhibition of cell growth at 0.4 uM to 50 uM after 48 hrs by MTT assay. Format: cell-based, Cricetulus griseus. As to conditions: chinese hamster, cho-k1, 48 h. A digest of the protocol: (§5)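 CHO-K1 cells exposed to 0.4–50 µM for 24 and 48 h, then MTT reduction assay. Growth inhibition relative to control; IC50 by nonlinear regression; three independent experiments.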

For data set [15], the system named is CHO-K1. Put plainly: Cytotoxicity against CHOK1 cells assessed as inhibition of cell growth at 0.4 uM to 50 uM after 24 hrs by MTT assay. It counts as cell-based, Cricetulus griseus. Particulars: chinese hamster, cho-k1, 24 h. A digest of the protocol:
as §5

A short description of data set [16]: Cytotoxicity against human leukocytes assessed as reduction in cell viability at 1 mM after 3 hrs by Trypan blue exclusion assay. Particulars: 1000 µM.
Data set [17] can be described thus: Toxicity in Swiss mouse assessed as effect on alkaline phosphatase activity at 100 umol/kg, sc administration and measured for 7 days. It counts as organism-based. As to conditions: in vivo, 168 h. A digest of the protocol: (§6)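 Adult male Swiss mice (25–30 g), n = 4 per group, given a single subcutaneous dose of 100 µmol/kg or DMSO 1 mL/kg. Monitored by closed-circuit TV for 168 h, with body weight, food and water intake recorded daily. Killed by decapitation at day 7; blood urea, creatinine, AST, ALT and alkaline phosphatase measured.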

A short description of data set [18]: Toxicity in Swiss mouse assessed as effect on alanine aminotransferase level at 100 umol/kg, sc administration and measured for 7 days. Particulars: in vivo, 168 h. It counts as organism-based. A digest of the protocol:
as §6

Data set [19] in a line: Toxicity in Swiss mouse assessed as increase in aspartate aminotransferase level in plasma at 100 umol/kg, sc administration and measured for 7 days. Format: organism-based. As to conditions: in vivo, 168 h. A digest of the protocol: as §6
A short description of data set [20]: Toxicity in Swiss mouse assessed as creatinine level in plasma at 100 umol/kg, sc administration and measured for 7 days. As to conditions: in vivo, 168 h. It counts as organism-based. A digest of the protocol: as §6
Data set [21] is described as follows: Toxicity in Swiss mouse assessed as survival rate at 100 umol/kg, sc administration and measured for 7 days. Format: organism-based. As to conditions: in vivo, 168 h. A digest of the protocol:
as §6

A short description of data set [22]: Toxicity in Swiss mouse assessed as urea level in plasma at 100 umol/kg, sc administration and measured for 7 days. It counts as organism-based. As to conditions: in vivo, 168 h. A digest of the protocol:
as §6

In data set [23] the test system is CHO-K1. Put plainly: Cytotoxicity against CHOK1 cells assessed as inhibition of cell growth after 48 hrs by MTT assay relative to control. Format: cell-based. Particulars: Cricetulus griseus, CHO-K1, 48 h. A digest of the protocol: as §5
Data set [24] has as its system CHO-K1. Put plainly: Cytotoxicity against CHOK1 cells assessed as inhibition of cell growth after 24 hrs by MTT assay relative to control. Format: cell-based. Particulars: Cricetulus griseus, CHO-K1, 24 h. A digest of the protocol:
as §5

The subject of data set [25] is 5637. Briefly: Cell cycle arrest in human 5637 cells assessed as accumulation at S-phase at 12.5 uM after 24 hrs by propidium-iodide staining based flow cytometry. Format: functional. A digest of the protocol: as §2
Data set [26] is described as follows: Cytotoxicity against CHOK1 cells assessed as inhibition of cell growth at 12.5 uM after 24 hrs by MTT assay relative to control. Particulars: chinese hamster, CHO-K1 cells. It counts as cell-based, Cricetulus griseus. A digest of the protocol: as §5

Consider `O=C1N[C@H]2[C@H](CS[C@H]2CCCCC(=O)OCCCC[Se]c2ccc(Cl)cc2)N1`, for which the inhibition result in data set [1] and in [2] was “inactive” in each case.
As for `O=C1N[C@H]2[C@H](CS[C@H]2CCCCC(=O)OCCCC[Se]c2ccccc2)N1`, the inhibition entry in data set [1] and in [2] was “inactive” in each case.
Take `O=C1N[C@H]2[C@H](CS[C@H]2CCCCC(=O)OCCCCC[Te]c2ccccc2)N1`: the Activity entry in [3] was “Non-Toxic”; in data set [10], 50%. Moreover, the result in data set [4] and in [6] was Active. In [5], the inhibition entry was “Tde”. The IC50 in data set [7] amounted to 1.33 µM; in data set [11] it was 6.71 µM; in [12], 7.63 µM. Besides, the values for the T1/2 in [8] and in [13] were 23 min and 38.9 min, respectively. Further, the inhibition entry in data set [9] was “Active”.
On to `Cc1cc(C(C)(C)C)c(O)c(C(C)(C)C)c1`, for which the T1/2 in data set [8] was 20.7 min.
As to `O=C(O)CCCC[C@@H]1SC[C@@H]2NC(=O)N[C@@H]21` [BIOTIN], the Activity entry in [14] and in data set [15] was “Non-Toxic” each time. The inhibition entry in [1] and in data set [2] was “inactive” throughout.
For the compound `O=c1c2ccccc2[se]n1-c1ccccc1`, in [13], the T1/2 is 56 min.
`CC(C)(C)OO` [TERT-BUTYL HYDROPEROXIDE]: the Activity result in data set [16] is “Toxic”.
As for `COc1ccc([Se]CCCCOC(=O)CCCC[C@@H]2SC[C@@H]3NC(=O)N[C@@H]32)cc1`, the inhibition entry in data set [1] and in [2] was “inactive” throughout.
Consider `O=C1N[C@H]2[C@H](CS[C@H]2CCCCC(=O)OCCCC[Te]c2ccccc2)N1`, for which the Activity entry in data set [17] was “Non-Toxic”; in [18], “Non-Toxic”; in data set [19], “Toxic”; in data set [20] it was “Non-Toxic”; in data set [21], “Non-Toxic”; in data set [22], “Non-Toxic”. Besides, the Activity result in [3] was “Non-Toxic”; in data set [10], 50%. The IC50 in [23] was 34.2 µM; in [24], 70 µM; in [7] it was 5 µM; in [11], 4.73 µM; in data set [12], 5.8 µM. Besides, the result in data set [25] and in data set [6] was Active. For the same compound, the inhibition result in [5] is “Tde”. The figures for the T1/2 in data set [8] and in data set [13] were 18 min and 15.8 min, respectively. The inhibition result in data set [9] was “Active”.
With `CCCCCCC[Te]c1ccccc1`, the inhibition at 24 h, 12.5 µM in data set [26] was 50%.
As for `Cc1c(C)c2c(c(C)c1O)CC[C@@](C)(CCC[C@H](C)CCC[C@H](C)CCCC(C)C)O2` [ALPHA-TOCOPHEROL], in [7], the IC50 is 60.3 µM. In data set [9], the inhibition entry is “Active”.
Take `c1ccc([Se][Se]c2ccccc2)cc1`: the outcome in [6] was Active. For the same compound, in data set [7], the IC50 is 248 µM. The values for the T1/2 in data set [8] and in data set [13] were more than 180 min and 120 min, respectively. Moreover, in [9], the inhibition result is “Active”.
For `Cc1ccc([Se]CCCCOC(=O)CCCC[C@@H]2SC[C@@H]3NC(=O)N[C@@H]32)cc1`, the inhibition result in [1] and in data set [2] was “inactive” in each case.

By inhibition is commonly meant the relative decrease from the control value, in per cent. Broadly, the IC50 is the point on the concentration scale where inhibition reaches its midpoint.
